Measured values published in ChEMBL document CHEMBL1208778, “Synthesis and anti-cancer activity of chalcone linked imidazolones” (2010).

What was measured:
Type in all cases: functional
BT-549 = test: Growth inhibition of human BT549 cells
Method in brief: (§1)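 Five-dose testing was run within the NCI (Bethesda) in vitro Anticancer Screen Program on a panel of 53 human tumour cell lines from nine cancer types. Growth inhibition is reported as GI50.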

SW-620 = test: Growth inhibition of human SW620 cells
Method in brief: (§2)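 Compounds that passed a preliminary screen were tested at five doses in the NCI (Bethesda) in vitro Anticancer Screen Program against a 53-line human tumour panel spanning leukemia, lung, colon, CNS, melanoma, ovarian, renal, prostate and breast. Growth inhibition is reported as GI50.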

OVCAR-4 = test: Growth inhibition of human OVCAR4 cells; method in brief: as §1
SN12C = test: Growth inhibition of human SN12C cells; method in brief: as §2
MCF7 [1] = test: Growth inhibition of human MCF7 cells; method in brief: as §1
MCF7 [2] = test: Cell cycle arrest in human MCF7 cells assessed as accumulation at S phase at 30 uM after 24 hrs by FACS analysis
Method in brief: (§3)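 MCF-7 cells were treated at 30 µM for 24 h alongside a DMSO control. Fractions in G0, G1, S and G2/M phases were measured by FACS, and values are means of three experiments.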

T47D = test: Growth inhibition of human T47D cells; method in brief: as §2
786-0 = test: Growth inhibition of human 786-0 cells; method in brief: as §1
LOX IMVI = test: Growth inhibition of human LOXIMVI cells; method in brief: as §1
HCT-116 = test: Growth inhibition of human HCT116 cells; method in brief: as §1
[3] = Growth inhibition of human Hs 578T cells; method in brief: as §1
MCF7 [4] = test: Cell cycle arrest in human MCF7 cells assessed as accumulation at G1 phase at 30 uM after 24 hrs by FACS analysis; method in brief: as §3
NCI-H322M = test: Growth inhibition of human NCI-H322M cells; method in brief: as §1
M14 = test: Growth inhibition of human M14 cells; method in brief: as §1
SK-MEL-5 = test: Growth inhibition of human SK-MEL-5 cells; method in brief: as §1
HOP-92 = test: Growth inhibition of human HOP92 cells; method in brief: as §1
SNB-19 = test: Growth inhibition of human SNB19 cells; method in brief: as §2
TK-10 = test: Growth inhibition of human TK10 cells; method in brief: as §2
HOP-62 = test: Growth inhibition of human HOP62 cells; method in brief: as §1
MCF7 [5] = test: Cell cycle arrest in human MCF7 cells assessed as accumulation at G2/M phase at 10 uM after 24 hrs by FACS analysis
Method in brief: (§4)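 MCF-7 breast carcinoma cells were exposed to 10 µM test compound for 24 h, with DMSO as the vehicle control. Cell-cycle distribution was read by FACS as the percentage of cells in G0, G1, S and G2/M.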

K562 = test: Growth inhibition of human K562 cells; method in brief: as §1
SK-OV-3 = test: Growth inhibition of human SKOV3 cells; method in brief: as §2
UO-31 = test: Growth inhibition of human UO31 cells; method in brief: as §2
NCI-H522 = test: Growth inhibition of human NCI-H522 cells; method in brief: as §1
MDA-MB-231 = test: Growth inhibition of human MDA-MB-231 cells; method in brief: as §1
SF-295 = test: Growth inhibition of human SF295 cells; method in brief: as §1
NCI-H226 = test: Growth inhibition of human NCI-H226 cells; method in brief: as §1
MCF7 [6] = test: Cell cycle arrest in human MCF7 cells assessed as accumulation at G2/M phase at 30 uM after 24 hrs by FACS analysis; method in brief: as §3
ACHN = test: Growth inhibition of human ACHN cells; method in brief: as §1
Malme-3M = test: Growth inhibition of human MALME-3M cells; method in brief: as §1
SNB-75 = test: Growth inhibition of human SNB75 cells; method in brief: as §2
A498 = test: Growth inhibition of human A498 cells; method in brief: as §1
NCI/ADR-RES = test: Growth inhibition of human NCI/ADR-RES cells; method in brief: as §1
NCI-H460 = test: Growth inhibition of human NCI-H460 cells; method in brief: as §1
OVCAR-5 = test: Growth inhibition of human OVCAR5 cells; method in brief: as §1
COLO 205 = test: Growth inhibition of human COLO205 cells; method in brief: as §1
MCF7 [7] = test: Cell cycle arrest in human MCF7 cells assessed as accumulation at G0 phase at 30 uM after 24 hrs by FACS analysis; method in brief: as §3
SK-MEL-2 = test: Growth inhibition of human SK-MEL-2 cells; method in brief: as §1
CAKI-1 = test: Growth inhibition of human Caki1 cells; method in brief: as §1
KM12 = test: Growth inhibition of human KM12 cells; method in brief: as §1
A549 = test: Growth inhibition of human A549 cells; method in brief: as §1
MCF7 [8] = test: Cell cycle arrest in human MCF7 cells assessed as accumulation at S phase at 10 uM after 24 hrs by FACS analysis; method in brief: as §4
SF-268 = test: Growth inhibition of human SF268 cells; method in brief: as §1
HCC 2998 = test: Growth inhibition of human HCC2998 cells; method in brief: as §1
OVCAR-8 = test: Growth inhibition of human OVCAR8 cells; method in brief: as §1
PC-3 = test: Growth inhibition of human PC3 cells; method in brief: as §1
MDA-MB-435 = test: Growth inhibition of human MDA-MB-435 cells; method in brief: as §1
SF-539 = test: Growth inhibition of human SF539 cells; method in brief: as §1
UACC-257 = test: Growth inhibition of human UACC257 cells; method in brief: as §2
U-251 = test: Growth inhibition of human U251 cells; method in brief: as §2
RXF 393 = test: Growth inhibition of human RXF393 cells; method in brief: as §1
[9] = Growth inhibition of human RPMI8266 cells; method in brief: as §1
NCI-H23 = test: Growth inhibition of human NCI-H23 cells; method in brief: as §1
OVCAR-3 = test: Growth inhibition of human OVCAR-3 cells; method in brief: as §1
MCF7 [10] = test: Cell cycle arrest in human MCF7 cells assessed as accumulation at G0 phase at 10 uM after 24 hrs by FACS analysis; method in brief: as §4
SK-MEL-28 = test: Growth inhibition of human SK-MEL-28 cells; method in brief: as §1
EKVX = test: Growth inhibition of human EKVX cells; method in brief: as §1
MCF7 [11] = test: Cell cycle arrest in human MCF7 cells assessed as accumulation at G1 phase at 10 uM after 24 hrs by FACS analysis; method in brief: as §4
HT-29 = test: Growth inhibition of human HT-29 cells; method in brief: as §1
UACC-62 = test: Growth inhibition of human UACC62 cells; method in brief: as §2
HCT-15 = test: Growth inhibition of human HCT15 cells; method in brief: as §1

GI50 (BT-549): 4.57 µM
GI50 (SW-620): 2.5 µM
GI50 (OVCAR-4): 6.08 µM
GI50 (MCF7 [1]): 3.18 µM
GI50 (T47D): 3.6 µM
GI50 (786-0): 4.53 µM
GI50 (HCT-116): 1.93 µM
GI50 (NCI-H322M): 8.2 µM
GI50 (SK-MEL-5): 2.63 µM
GI50 (K562): 2.35 µM
GI50 (SK-OV-3): 4.77 µM
GI50 (NCI-H522): 3.48 µM
GI50 (MDA-MB-231): 5.25 µM
GI50 (NCI-H226): 4.1 µM
GI50 (ACHN): 3.4 µM
GI50 (NCI-H460): 3.23 µM
GI50 (OVCAR-5): 3.38 µM
GI50 (COLO 205): 6.61 µM
GI50 (SK-MEL-2): 5.54 µM
GI50 (A549): 4.14 µM
GI50 (HCC 2998): 2.32 µM
GI50 (OVCAR-8): 4.97 µM
GI50 (PC-3): 3.05 µM
GI50 (MDA-MB-435): 3.35 µM
GI50 (U-251): 3.45 µM
GI50 (NCI-H23): 2.85 µM
GI50 (OVCAR-3): 2.7 µM
GI50 (SK-MEL-28): 2.03 µM
GI50 (HT-29): 3.84 µM
GI50 (HCT-15): 3.15 µM
SMILES: COc1ccc(-c2cn(-c3cccc(C(=O)/C=C/c4ccc(O)c(OC)c4)c3)c(=O)[nH]2)cc1
GI50 (SN12C): 4.11 µM
Activity (MCF7 [2]): 16%
GI50 (LOX IMVI): 2.44 µM
GI50 [3]: 4.25 µM
Activity (MCF7 [4]): 54.5%
GI50 (M14): 5.14 µM
GI50 (HOP-92): 2.96 µM
GI50 (SNB-19): 5.84 µM
GI50 (TK-10): 6.08 µM
GI50 (HOP-62): 5.15 µM
Activity (MCF7 [5]): 26.18%
GI50 (UO-31): 5.19 µM
GI50 (SF-295): 13.9 µM
Activity (MCF7 [6]): 9%
GI50 (Malme-3M): 4.42 µM
GI50 (SNB-75): 4.73 µM
GI50 (A498): 3.72 µM
GI50 (NCI/ADR-RES): 2.56 µM
Activity (MCF7 [7]): 20.5%
GI50 (CAKI-1): 4.99 µM
GI50 (KM12): 1.77 µM
Activity (MCF7 [8]): 14%
GI50 (SF-268): 3.4 µM
GI50 (SF-539): 2.25 µM
GI50 (UACC-257): 13.3 µM
GI50 (RXF 393): 5.85 µM
GI50 [9]: 1.35 µM
Activity (MCF7 [10]): 2.16%
GI50 (EKVX): 13.4 µM
Activity (MCF7 [11]): 57.66%
GI50 (UACC-62): 3.96 µM
